Reference: publication PMC12353801 (Nature Medicine, 2025)

Experiments:
[1] = system: patients with IPF; test: Phase 2a trial: treatment-emergent adverse events; format: in vivo, human; conditions: for percentage of patients who have at least one treatment-emergent adverse event / AEs considered to be treatment related / AEs leading to treatment discontinuation / Any AE / Liver function: ALT increase / Liver function: AST increase / Liver function: Liver injury / SAEs considered to be treatment related / SAEs resulting in death / SAEs, grade ≥3: 12 weeks; for AEs considered to be treatment related / AEs leading to treatment discontinuation / Any AE / Liver function: ALT increase / Liver function: AST increase / Liver function: Liver injury / SAEs considered to be treatment related / SAEs resulting in death / SAEs, grade ≥3: n = 18
[2] = system: patients with IPF; test: Phase 2a trial: change in forced vital capacity; format: in vivo, human
Summary of the method: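 This was a double-blind, 1:1:1:1 randomized trial of oral 30 mg QD, 30 mg BID or 60 mg QD against placebo QD for 12 weeks on standard of care. Spirometry to 2019 ATS/ERS criteria, on central SpiroSphere devices or on unchanged local equipment, was done at baseline and week 12. Analysis used ANCOVA (treatment fixed, baseline covariate) with multiple imputation for missing week-12 data, two-sided, intent-to-treat.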

[3] = system: patients with IPF; test: Phase 2a trial: acute exacerbations of IPF and days hospitalized; format: in vivo, human; conditions: 60 mg QD
Summary of the method: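 Acute IPF exacerbations, and days in hospital after each, were recorded from week 0 through week 12 in IPF patients. Patients received oral dosing (30 mg QD, 30 mg BID or 60 mg QD) or placebo QD alongside standard of care. Adverse events were monitored throughout treatment and for 1 week after the last dose.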

[4] = Pharmacokinetics of rentosertib in blood plasma of patients with IPF; format: in vivo, human
[5] = system: serum proteins; test: Olink Explore 3072 proteomic profiling of patient serum; format: in vivo, human; conditions: for number of serum proteins significantly changing with treatment: Benjamini–Hochberg-adjusted P value <0.1
Summary of the method: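 Serum was sampled at baseline and weeks 2, 4, 8 and 12 and profiled on the Olink Explore 3072 panel as NPX. Dose effects were fitted per protein with a generalized linear mixed model: NPX ~ treatment + visit + treatment:visit + (1|patient). Baseline-to-week-12 change was tested by two-sided paired t-test. P values were BH-adjusted, with significance at adjusted P < 0.1.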

[6] = system: healthy individuals; conditions: phase 0 and 1 trials; cited from earlier work

**Q.** With `CC(C)n1cnc(-c2ccc(F)cc2)c1-c1ncc(C(=O)Nc2ccc(N3CCN(C)CC3)cc2)[nH]1` [rentosertib] as the molecule, how does the “TEAE: alanine aminotransferase (ALT) increase” value (“TEAE … (ALT) increase” for short) ([1]; 30 mg BID, 1 patient) read?
**A.** Its value is 5.6%.

**Q.** And the “treatment-related SAEs” value ([1]; 30 mg BID, 2/18)?
**A.** The value was 11.1%.

**Q.** And the “TEAE: diarrhea” value ([1]; 30 mg BID, 3 patients)?
**A.** Its value is 16.7%.

**Q.** What about the “treatment discontinued for AEs due to liver injury or dysfunction” value (from here on “treatment discontinued for AEs due”) ([1]; 30 mg BID, 4/18) of the same molecule?
**A.** Its value is 22.2%.

**Q.** What about the “TEAE: hepatic function abnormal” value ([1]; 30 mg BID, 4 patients) of the same molecule?
**A.** The value was 22.2%.

**Q.** And the “TEAE: hypokalemia” value ([1]; 30 mg BID, 5 patients)?
**A.** Its value is 27.8%.

**Q.** And the “Treatment-related AEs” value ([1]; 30 mg BID, 11/18)?
**A.** Its value is 61.1%.

**Q.** What about the “percentage of patients who have at least one treatment-emergent adverse event” value (“percentage of patients who have” for short) ([1]; 30 mg BID, n = 15/18) of the same molecule?
**A.** Its value is 83.3%.

**Q.** And the “AEs considered to be treatment related” value ([1]; 30 mg BID)?
**A.** The value was 11 (61.1) no. (%).

**Q.** And the “AEs leading to treatment discontinuation” value ([1]; 30 mg BID)?
**A.** The value was 5 (27.8) no. (%).

**Q.** What about the “Any AE” value ([1]; 30 mg BID) of the same molecule?
**A.** The value was 15 (83.3) no. (%).

**Q.** And the “Liver function: ALT increase” value ([1]; 30 mg BID)?
**A.** Its value is 0 (0) no. (%).

**Q.** And the “Liver function: AST increase” value ([1]; 30 mg BID)?
**A.** The value was 0 (0) no. (%).

**Q.** And the “Liver function: Liver injury” value ([1]; 30 mg BID)?
**A.** The value was 2 (11.1) no. (%).

**Q.** And the “SAEs considered to be treatment related” value ([1]; 30 mg BID)?
**A.** The value was 2 (11.1) no. (%).

**Q.** What about the “SAEs resulting in death” value ([1]; 30 mg BID) of the same molecule?
**A.** The value was 1 (5.6) no. (%).

**Q.** And the “SAEs, grade ≥3” value ([1]; 30 mg BID)?
**A.** Its value is 4 (22.2) no. (%).

**Q.** And the “treatment discontinued for AEs due” value ([1]; 30 mg QD, 0/18)?
**A.** Its value is 0%.

**Q.** And the “safety and tolerability, overall” value ([1]; 30 mg QD, 30 mg BID and 60 mg QD over 12 weeks)?
**A.** Its value is “safe and well tolerated”.

**Q.** What about the “treatment-related SAEs” value ([1]; 30 mg QD, 1/18) of the same molecule?
**A.** The value was 5.6%.

**Q.** What about the “TEAE … (ALT) increase” value ([1]; 30 mg QD, 1 patient) of the same molecule?
**A.** The value was 5.6%.

**Q.** And the “TEAE: diarrhea” value ([1]; 30 mg QD, 2 patients)?
**A.** Its value is 11.1%.

**Q.** And the “TEAE: hepatic function abnormal” value ([1]; 30 mg QD, 2 patients)?
**A.** The value was 11.1%.

**Q.** And the “TEAE: hypokalemia” value ([1]; 30 mg QD, 3 patients)?
**A.** The value was 16.7%.

**Q.** And the “Treatment-related AEs” value ([1]; 30 mg QD, 9/18)?
**A.** The value was 50.0%.

**Q.** What about the “percentage of patients who have” value ([1]; 30 mg QD, n = 13/18) of the same molecule?
**A.** The value was 72.2%.

**Q.** And the “AEs considered to be treatment related” value ([1]; 30 mg QD)?
**A.** Its value is 9 (50.0) no. (%).

**Q.** And the “AEs leading to treatment discontinuation” value ([1]; 30 mg QD)?
**A.** Its value is 1 (5.6) no. (%).

**Q.** What about the “Any AE” value ([1]; 30 mg QD) of the same molecule?
**A.** Its value is 13 (72.2) no. (%).

**Q.** What about the “Liver function: ALT increase” value ([1]; 30 mg QD) of the same molecule?
**A.** Its value is 0 (0) no. (%).

**Q.** And the “Liver function: AST increase” value ([1]; 30 mg QD)?
**A.** Its value is 0 (0) no. (%).

**Q.** And the “Liver function: Liver injury” value ([1]; 30 mg QD)?
**A.** The value was 0 (0) no. (%).

**Q.** And the “SAEs considered to be treatment related” value ([1]; 30 mg QD)?
**A.** The value was 1 (5.6) no. (%).

**Q.** What about the “SAEs resulting in death” value ([1]; 30 mg QD) of the same molecule?
**A.** The value was 0 (0) no. (%).

**Q.** And the “SAEs, grade ≥3” value ([1]; 30 mg QD)?
**A.** Its value is 2 (11.1) no. (%).

**Q.** What about the “TEAE … (ALT) increase” value ([1]; 60 mg QD) of the same molecule?
**A.** The value was 33.3%.

**Q.** What about the “treatment-related SAEs” value ([1]; 60 mg QD, 2/18) of the same molecule?
**A.** Its value is 11.1%.

**Q.** What about the “treatment discontinued for AEs due” value ([1]; 60 mg QD, 3/18) of the same molecule?
**A.** The value was 17%.

**Q.** What about the “TEAE: diarrhea” value ([1]; 60 mg QD, 5 patients) of the same molecule?
**A.** The value was 27.8%.

**Q.** And the “percentage of patients who have” value ([1]; 60 mg QD, n = 15/18)?
**A.** The value was 83.3%.

**Q.** And the “AEs considered to be treatment related” value ([1]; 60 mg QD)?
**A.** The value was 14 (77.8) no. (%).

**Q.** And the “AEs leading to treatment discontinuation” value ([1]; 60 mg QD)?
**A.** The value was 4 (22.2) no. (%).

**Q.** And the “Any AE” value ([1]; 60 mg QD)?
**A.** The value was 15 (83.3) no. (%).

**Q.** And the “Liver function: ALT increase” value ([1]; 60 mg QD)?
**A.** The value was 1 (5.6) no. (%).

**Q.** And the “Liver function: AST increase” value ([1]; 60 mg QD)?
**A.** The value was 1 (5.6) no. (%).

**Q.** What about the “Liver function: Liver injury” value ([1]; 60 mg QD) of the same molecule?
**A.** Its value is 1 (5.6) no. (%).

**Q.** And the “SAEs considered to be treatment related” value ([1]; 60 mg QD)?
**A.** Its value is 2 (11.1) no. (%).

**Q.** And the “SAEs resulting in death” value ([1]; 60 mg QD)?
**A.** Its value is 0 (0) no. (%).

**Q.** What about the “SAEs, grade ≥3” value ([1]; 60 mg QD) of the same molecule?
**A.** Its value is 7 (38.9) no. (%).

**Q.** What about the “Treatment-related AEs” value ([1]; 60 mg QD, 14/18) of the same molecule?
**A.** Its value is 77.8%.

**Q.** And the “Absolute change in FVC from baseline after 12 weeks, mean (95% CI)” value (“Absolute change in FVC … (95% CI)” below) ([2]; 30 mg BID)?
**A.** The value was “+19.7 ml”.

**Q.** And the “Absolute change in FVC … (95% CI)” value ([2]; 30 mg QD)?
**A.** Its value is -27.0 mL.

**Q.** What about the “Absolute change in FVC … (95% CI)” value ([2]; 60 mg QD) of the same molecule?
**A.** The value was “+98.4 ml”.

**Q.** And the “Change in FVC - No SOC: FVC change from baseline (95% CI)” value ([2]; 60 mg QD, 12 weeks, not concurrently taking SOC antifibrotic therapy)?
**A.** Its value is “+187.8 mL”.

**Q.** And the “Number of days hospitalized for acute IPF exacerbations, Mean (SD)” value [3]?
**A.** The value was 23.3 days.

**Q.** And the “patients who experienced acute exacerbation of IPF (AE-IPF)” value ([3]; three patients)?
**A.** The value was 16.7%.

**Q.** And the “AUC0–t, arithmetic mean” value ([4]; 30 mg BID, week 0 (first dose))?
**A.** The value was 315 h/ng/mL.

**Q.** And the “AUC0–t, arithmetic mean” value ([4]; 30 mg BID, week 12 (EOT))?
**A.** Its value is 1,390 h ng^−1 ml^−1.

**Q.** What about the “time of peak plasma concentration after administration” value ([4]; 30 mg QD, 30 mg BID, 60 mg QD, single and multiple doses) of the same molecule?
**A.** The value was 1 h.

**Q.** And the “AUC0–t, arithmetic mean” value ([4]; 30 mg QD, week 0 (first dose))?
**A.** The value was 553 h/ng/mL.

**Q.** And the “AUC0–t, arithmetic mean” value ([4]; 30 mg QD, week 12 (EOT))?
**A.** Its value is 788 h/ng/mL.

**Q.** And the “AUC0–t, arithmetic mean” value ([4]; 60 mg QD, week 0 (first dose))?
**A.** The value was 1,630 h ng^−1 ml^−1.

**Q.** And the “AUC0–t, arithmetic mean” value ([4]; 60 mg QD, week 12 (EOT))?
**A.** Its value is 3,450 h ng^−1 ml^−1.

**Q.** And the drug accumulation ([4]; by week 12)?
**A.** Its drug accumulation is “no obvious drug accumulation”.

**Q.** And the steady state achieved ([4]; multiple doses)?
**A.** Its steady state achieved is 2 week.

**Q.** And the “number of significantly altered proteins from baseline to week 12” value (shortened to “number of significantly altered proteins”) ([5]; 30 mg BID)?
**A.** Its value is 39.

**Q.** And the “number of significantly altered proteins” value ([5]; 30 mg QD)?
**A.** The value was 0.

**Q.** And the “number of significantly altered proteins” value ([5]; 60 mg QD)?
**A.** The value was 115.

**Q.** And the “number of serum proteins significantly changing with treatment” value ([5]; week 2, linear regression)?
**A.** Its value is 20.

**Q.** What about the “number of serum proteins significantly changing with treatment” value ([5]; week 4, linear regression) of the same molecule?
**A.** Its value is 82.

**Q.** What about the “number of serum proteins significantly changing with treatment” value ([5]; week 12, linear regression) of the same molecule?
**A.** Its value is 192.

**Q.** What about the “pharmacokinetic (PK) profile, overall” value [6] of the same molecule?
**A.** Its value is “favorable pharmacokinetic (PK) profile”.

**Q.** And the “safety and tolerability, overall” value [6]?
**A.** The value was “safe and well tolerated”.
